Measurements published in ChEMBL document CHEMBL4480457, “Dihydrophenanthrenes from Juncus effusus as Inhibitors of OAT1 and OAT3” (J Nat Prod, 2019).

How the values were obtained:
OAT1 (SLC22A6) = biological target: T1, OAT1 (SLC22A6) (Homo sapiens, UniProt Q4U2R8); experiment: Inhibition of OAT1 (unknown origin) expressed in HEK293 cells assessed as reduction in 6-CF uptake at 50 uM measured after 5 mins by fluorescence assay relative to control; assay type: cell-based; settings: HEK293 cells expressing OAT1, probe 6-CF
T1 sequence (Q4U2R8 whole entry): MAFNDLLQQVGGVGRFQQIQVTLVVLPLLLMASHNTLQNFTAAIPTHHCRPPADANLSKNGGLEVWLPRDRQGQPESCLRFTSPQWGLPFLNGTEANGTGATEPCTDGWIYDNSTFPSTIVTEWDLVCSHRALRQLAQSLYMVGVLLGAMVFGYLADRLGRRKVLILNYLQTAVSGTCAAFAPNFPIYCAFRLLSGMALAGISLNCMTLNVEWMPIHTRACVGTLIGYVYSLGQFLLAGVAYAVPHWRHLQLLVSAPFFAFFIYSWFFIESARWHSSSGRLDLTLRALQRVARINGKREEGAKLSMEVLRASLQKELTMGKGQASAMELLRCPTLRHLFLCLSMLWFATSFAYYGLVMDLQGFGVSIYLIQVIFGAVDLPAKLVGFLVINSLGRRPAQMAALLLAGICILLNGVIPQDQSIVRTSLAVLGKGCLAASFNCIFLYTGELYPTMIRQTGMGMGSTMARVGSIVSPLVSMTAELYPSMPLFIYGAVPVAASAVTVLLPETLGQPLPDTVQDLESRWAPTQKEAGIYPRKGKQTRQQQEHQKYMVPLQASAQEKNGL
In short: (§1)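 Transfected HEK293 cells stably expressing OAT1 or OAT3, maintained under hygromycin B selection, were seeded on poly-D-lysine plates and grown 24 h. Cells preincubated 5 min at 37 °C in Hepes uptake buffer (pH 7.2), then exposed 5 min to 4 μM 6-CF with compound at 50 μM. Ice-cold stop, PBS wash, Triton lysis. Fluorescence read at 485/528 nm, normalized to BCA protein, in triplicate.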

OAT3 = biological target: T2, OAT3 (Homo sapiens, UniProt Q8TCC7); experiment: Inhibition of OAT3 (unknown origin) expressed in HEK293 cells assessed as reduction in 6-CF uptake at 50 uM measured after 5 mins by fluorescence assay relative to control; assay type: cell-based; settings: HEK293 cells expressing OAT3, probe 6-CF; in short: as §1
T2 sequence (Q8TCC7 whole entry): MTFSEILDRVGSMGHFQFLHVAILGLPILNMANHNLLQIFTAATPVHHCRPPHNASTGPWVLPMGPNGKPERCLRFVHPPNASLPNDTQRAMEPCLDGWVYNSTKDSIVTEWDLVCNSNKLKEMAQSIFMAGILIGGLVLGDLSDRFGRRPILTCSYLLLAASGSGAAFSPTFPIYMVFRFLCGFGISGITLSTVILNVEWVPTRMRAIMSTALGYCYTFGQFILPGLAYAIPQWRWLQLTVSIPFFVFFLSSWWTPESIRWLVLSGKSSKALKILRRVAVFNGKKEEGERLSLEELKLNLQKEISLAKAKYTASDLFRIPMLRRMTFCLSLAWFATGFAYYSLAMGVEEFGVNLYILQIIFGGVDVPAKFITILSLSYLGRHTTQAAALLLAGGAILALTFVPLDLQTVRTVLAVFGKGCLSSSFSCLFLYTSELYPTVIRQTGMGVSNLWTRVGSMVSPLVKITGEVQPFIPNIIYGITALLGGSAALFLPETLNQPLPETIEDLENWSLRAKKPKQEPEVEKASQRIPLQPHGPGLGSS

[1] = biological target: T3, Organic anion transporter 3 (Homo sapiens, UniProt Q8TCC7); experiment: Inhibition of OAT3 (unknown origin) expressed in HEK293 cells assessed as reduction in 6-CF uptake measured after 5 mins by fluorescence assay; assay type: cell-based; settings: for inhibition (INH): human, hek293, 5 min
T3 sequence (Q8TCC7 whole entry): T2 sequence (Q8TCC7 whole entry)
In short: (§2)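 Uptake of 4 μM 6-CF measured over 5 min in stable OAT1- or OAT3-HEK293 cells, in pH 7.2 Hepes buffer at 37 °C with serial dilutions of compound. Lysate fluorescence (485/528 nm) normalized to protein, triplicate. IC50 obtained by nonlinear regression, reported as mean ± SEM.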

[2] = biological target: T4, Solute carrier family 22 member 6 (Homo sapiens, UniProt Q4U2R8); experiment: Inhibition of OAT1 (unknown origin) expressed in HEK293 cells assessed as reduction in 6-CF uptake measured after 5 mins by fluorescence assay; assay type: cell-based; settings: for inhibition (INH): human, hek293, 5 min; in short: as §2
T4 sequence (Q4U2R8 whole entry): T1 sequence (Q4U2R8 whole entry)

[3] = Toxicity in Wistar rat at 10 mg/kg, po administered via gavage; assay type: organism-based; settings: in vivo
In short: (§3)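 Preliminary test in fasted rats: single oral gavage dose in 40% PEG-400, observed for toxic response.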

[4] = Toxicity in Wistar rat at 20 mg/kg, po administered via gavage; assay type: organism-based; settings: in vivo; in short: as §3
Rattus norvegicus [5] = experiment: In vivo inhibition of OAT1 and OAT3 in Wistar rat assesed as increase in furosemide AUC (0 to t) at 20 mg/kg, po administered via gavage pretreated for 5 mins followed by furosemide addition and measured within 10 mins by HPLC analysis; assay type: functional; set-up: scale not given: the % may be the effect or the level left
In short: (§4)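 Rats (5 per group) fasted 12 h, then pretreated by oral gavage with test agent in 40% PEG-400 or vehicle. After 5 min, furosemide 10 mg/kg in saline given by tail vein injection. Orbital sinus blood taken at 2–120 min. Plasma extracted with MeCN containing warfarin internal standard. Furosemide quantified by C18 HPLC with UV detection at 280 nm. AUC0−t calculated.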

Rattus norvegicus [6] = experiment: In vivo inhibition of OAT1 and OAT3 in Wistar rat assesed as increase in furosemide AUC (0 to t) at 10 mg/kg, po administered via gavage pretreated for 5 mins followed by furosemide addition and measured within 10 mins by HPLC analysis; assay type: functional; set-up: scale not given: the % may be the effect or the level left; settings: in the assay text read “at 20 mg/kg” for “at 10 mg/kg”; in short: as §4
Rattus norvegicus [7] = experiment: In vivo inhibition of OAT1 and OAT3 in Wistar rat assesed as increase in furosemide AUC (0 to t) at 20 mg/kg, po administered via gavage pretreated for 5 mins followed by furosemide addition and measured within 30 mins by HPLC analysis; assay type: functional; set-up: scale not given: the % may be the effect or the level left; in short: as §4
Rattus norvegicus [8] = experiment: In vivo inhibition of OAT1 and OAT3 in Wistar rat assesed as increase in furosemide AUC (0 to t) at 10 mg/kg, po administered via gavage pretreated for 5 mins followed by furosemide addition and measured within 30 mins by HPLC analysis; assay type: functional; set-up: scale not given: the % may be the effect or the level left; settings: in the assay text read “at 20 mg/kg” for “at 10 mg/kg”; in short: as §4
Rattus norvegicus [9] = experiment: In vivo inhibition of OAT1 and OAT3 in Wistar rat assesed as increase in furosemide AUC (0 to t) at 20 mg/kg, po administered via gavage pretreated for 5 mins followed by furosemide addition and measured within 90 mins by HPLC analysis; assay type: functional; set-up: scale not given: the % may be the effect or the level left; in short: as §4
Rattus norvegicus [10] = experiment: In vivo inhibition of OAT1 and OAT3 in Wistar rat assesed as increase in furosemide AUC (0 to t) at 10 mg/kg, po administered via gavage pretreated for 5 mins followed by furosemide addition and measured within 90 mins by HPLC analysis; assay type: functional; set-up: scale not given: the % may be the effect or the level left; in short: as §4

Row | Structure (SMILES) | inhibition at 5 min, 50 µM (OAT1 (SLC22A6)) | inhibition at 5 min, 50 µM (OAT3) | IC50 [1] | inhibition (INH) [1] | IC50 [2] | inhibition (INH) [2] | Activity [3] | Activity [4] | Activity (Rattus norvegicus [5]) | Activity (Rattus norvegicus [6]) | Activity (Rattus norvegicus [7]) | Activity (Rattus norvegicus [8]) | Activity (Rattus norvegicus [9]) | Activity (Rattus norvegicus [10])
1 | C=Cc1cc(C(=O)O)cc2c1CCc1c-2ccc(O)c1C | < 50% | > 50% | 2.8 µM | Dose-dependent effect |  |  |  |  |  |  |  |  |  | 
2 | C=Cc1cc(C(=O)O)cc2c1-c1ccc(O)c(C)c1CC2 | > 50% | > 50% | 1.1 µM | Dose-dependent effect | 4.4 µM | Dose-dependent effect |  |  |  |  |  |  |  | 
3 | COc1cc(C(=O)c2ccc(O)c(OC)c2)ccc1O | > 50% | > 50% | 2.3 µM | Dose-dependent effect | 3.5 µM | Dose-dependent effect |  |  |  |  |  |  |  | 
4 | C=Cc1c(C)c(O)cc2c1-c1ccc(O)c(C)c1CC2 | < 50% | > 50% | 6.5 µM | Dose-dependent effect |  |  |  |  |  |  |  |  |  | 
5 | C=Cc1cc(O)cc2c1-c1ccc(O)c(C)c1CC2 [EFFUSOL] | > 50% | > 50% | 22.7 µM |  | 23.3 µM |  |  |  |  |  |  |  |  | 
6 | COC(C)c1cc(O)cc2c1-c1ccc(O)c(C)c1CC2 (racemic) | > 50% | > 50% | 8.3 µM | Dose-dependent effect | 43.1 µM |  |  |  |  |  |  |  |  | 
7 | C=Cc1c(C(=O)O)ccc2c1CCc1c-2ccc(O)c1C | > 50% | > 50% | 1.1 µM | Dose-dependent effect | 18.3 µM |  |  |  |  |  |  |  |  | 
8 | CCCN(CCC)S(=O)(=O)c1ccc(C(=O)O)cc1 [PROBENECID] |  |  |  |  |  |  | Non-Toxic |  |  |  |  |  |  | 
9 | C=Cc1cc2c(cc1C(=O)O)CCc1c-2ccc(O)c1C | > 50% | > 50% | 1.3 µM | Dose-dependent effect | 8.4 µM | Dose-dependent effect |  | Non-Toxic | 70% | 70% | 62% | 62% | 66% | 66%
